Yeast lifespan up: compounds extending yeast replicative lifespan, primary screen, S. cerevisiae, OD615; S. cerevisiae growth with nicotinamide; deaD strain in restrictive glucose medium; inhibition of the nicotinamide effect, % at 10 µM; 0.68% of 130,000 active;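 active = inhibition above a set limit, placed 3 SD over the median of all compounds, cut at about 26% in these data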;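 note: 0% = nicotinamide-treated wells and 100% = cells grown without nicotinamide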
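Buffer or medium: CSMM-D glucose medium, restrictive; test system: modified budding yeast, DeaD strain; compound: single dose 10 µM compound, 0.25% DMSO; schedule: culture preincubation 4 h, compound exposure 48 h, both 30 °C; detection: optical density (absorbance) at 615 nm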
sdo1 growth: growth rescue of sdo1-depleted yeast, primary screen, S. cerevisiae, bone marrow failure model; AID 817, 2007; 0.21% of 140,000 active; S. cerevisiae sdo1-depleted JHY4D growth rescue, OD600 30 h; active compounds read high; pdr5 snq2 efflux-pump mutant strain; z-score at 10 µM;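 active = z-score above 3 at both the 24 hr and the 30 hr optical density reads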;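 note: z-score against mean and SD of all compound wells on the same plate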
Measles CPE: compounds protecting cells from measles virus cytopathic effect, primary screen, measles RdRp inhibitor project, single point, MLSMR library, absorbance; Measles virus-infected cells, CPE protection; protection (pct of control), % at 4 µM; 1.5% of 140,000 active; AID 841, 2007; in the data active = protection mostly above about 24%, no sharp cut-off; inactive = mostly below about 26%
RAM inhibit: inhibitors of the yeast RAM network, primary screen, dse1pr::URA3 reporter, 5-FOA selection; 1.8% of 190,000 active; S. cerevisiae dse1pr::URA3 reporter, 5-FOA growth OD615, 2 d; analog-sensitive cbk1-as2 kinase mutant strain; inhibition, % at 50 µM;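 active = inhibition above a set limit, 3 SD over mean compound inhibition, cut at about 8.4% in these data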;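 note: 0% = DMSO-only wells with no growth and 100% = 10 µM 1-NA-PP1 full growth; inhibition rescues growth on 5-FOA so higher OD means more RAM inhibition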
BB579 growth dn: growth inhibitors of yeast BB579 in restrictive medium, primary screen, yeast lifespan-shortening project, S. cerevisiae; OD615, 48 h; inhibition, % at 10 µM; 0.51% of 140,000 active; AID 804, 2007;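 active = inhibition above a set limit, 3 SD over the mean compound inhibition, cut at about 44% in these data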
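Assay system: S. cerevisiae DeaD strain BB579 yeast. Medium: CSMM-D restrictive synthetic medium containing dextrose (glucose). Times: 4 h cell preincubation, 48 h compound exposure, 30 °C humidified. Signal: OD615 turbidity measurement. Benchmarks: positive control amphotericin B 10 µg/mL.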
RAM efflux-def: 5-FOA growth of efflux-deficient control yeast, dose response, counter-screen for RAM network inhibitor project, S. cerevisiae, OD615; shares compounds with RAM inhibit; max inhibition, %; S. cerevisiae efflux-deficient reporter strain, 5-FOA growth OD615, 2 days; 1,200 tested, under 10 active; call rule not given here;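 note: plate controls were vehicle for no effect and reference inhibitor for full effect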
* hit, by the source's call; . = no result given; [ ] = dose if it differs, or a comment. Only some compounds are listed: those with a hit (about 3.8% of all), similar ones and a draw of the others.

SMILES	Yeast lifespan up	sdo1 growth	Measles CPE	RAM inhibit	BB579 growth dn	RAM efflux-def
CCN=c1scc(-c2cccs2)n1/N=C/c1cc(OC)ccc1O	-2	-0.58	17	12*	-43	2
O=[N+]([O-])c1ccc(/C=C2\CCC(C3=CCCC3)=C2N2CCOCC2)cc1	1	-1.2	10	1	-23	.
CCN(CC)S(=O)(=O)c1ccc2oc(C(=O)N3CCc4ccccc4C3)c(C)c2c1	4	-1	8	3	-51	.
CCCCCCCCNC(=O)/C(C#N)=C/c1ccc(SC)cc1	7	-0.17	10	12*	-57	3
CCCSc1ccc(-c2nn(-c3ccccc3)cc2/C=C(/C#N)C(=O)NCCCOC)cc1	5	1.5	27	16*	-15	2
CCCCn1c(O)c(/C=C/C=C/C=Nc2ccccc2)sc1=S	.	.	.	13*	.	6
O=[N+]([O-])c1ccc(C=Nc2ccc(Cl)c([N+](=O)[O-])c2)s1	.	.	.	-1	.	.
O=C(CNS(=O)(=O)c1ccc2ccccc2c1)OCc1csc(-c2ccccc2)n1	2	-0.89	14	14*	-60	3
COc1ccc(Cl)cc1NC(=S)NCCC(c1ccccc1)c1ccccc1	-9	-0.62	4	0	7	.
C=CCn1c(SCC(=O)NC)nc2sc3c(c2c1=O)CCC3	-11	-0.15	7	2	-16	.
COc1ccc(-c2nc3ccccc3c(=O)n2CCOc2cccc(C)c2C)cc1	2	0.41	7	16*	-20	5
COc1ccc(NC(=O)CNC(=O)c2cccs2)cc1Cl	.	.	.	2	.	.
CCCCCSc1nc2c(c(=O)[nH]c(=O)n2C)n1C(C)C	-5	-1.2	8	2	-20	.
CCCCCCOC(=O)c1ccc(NC(=O)c2cc(OC)c(OC)c(OC)c2Br)cc1	1	-0.76	3	11*	-22	4
S=C(NCCC(c1ccccc1)c1ccccc1)Nc1ccccc1Cl	-16	-0.35	8	15*	21	3
Cc1cccc2cc(-c3ccccc3)c(-c3ccccc3)c[n+]12	8	-0.17	4	-1	-7	.
C/C(CC1CC2=C(CC1(C)C)C(C)(C)CCC2)=N\NC(N)=S (stereo not given)	-2	-0.8	5	13*	13	1
O=C(CC(O)(c1ccccc1)C(F)(F)C(F)F)c1cccs1 (stereo not given)	-13	0.09	2	0	12	.
O=C(NCc1ccccn1)c1cn(-c2ccccc2)nc1-c1ccc(Cl)cc1	-5	-0.83	12	-1	-9	.
COc1ccc(Br)cc1C(=O)Nc1ccccc1-c1ccccc1	-16	-0.96	12	12*	-13	3
COc1ccc(CCNC(=O)c2ccc(-c3ccc([N+](=O)[O-])cc3)o2)cc1OC	4	-0.41	12	11*	-29	2
Cc1cc(NC(=O)CSc2nc3ccsc3c(=O)n2Cc2ccccn2)n[nH]1	-17	0.71	9	20*	-40	1
NC(=O)c1nn(-c2ccccc2)nc1NC(=O)Cn1nnc(-c2ccccc2)n1	-4	-1.1	11	2	-22	.
CC1(C)CC(=O)C2=C(C1)c1c(ccc3ccccc13)NC2c1ccco1 (stereo not given)	-9	-1.1	6	16*	-8	2
COc1ccccc1OCC#CCNC1CCCCC1C (stereo not given)	.	.	.	1	.	.
SMILES	Yeast lifespan up	sdo1 growth	Measles CPE	RAM inhibit	BB579 growth dn	RAM efflux-def
O=S(=O)(Nc1ccc(-c2csc(-c3ccccc3)n2)cc1)c1ccccc1	9	-1.1	3	13*	-47	1
CCN(CC)S(=O)(=O)c1cc(C(=O)OCC(=O)Nc2cccc(Br)c2)ccc1F	8	-1.2	4	15*	-34	2
COC(=O)CC/C(O)=C1/C(=N)CC(C)(C)CC1=O	-8	-0.36	6	1	-17	.
CC(C)(C)C(=O)NC1(C(F)(F)F)NC(=O)N(c2ccc(F)cc2)C1=O (stereo not given)	.	.	.	2	.	.
CCN(CC)S(=O)(=O)c1cccc(-c2nnc(SCCOc3ccccc3)o2)c1	10	-0.18	18	13*	-79	3
CC(C)=CCC/C(C)=C/Cc1c(O)ccc(C(=O)/C=C/c2ccc(O)cc2)c1O	-5	-1.4	19	15*	-44	5
O=C(CC(c1ccccc1)c1cc(Br)ccc1O)N1CCCC1 (stereo not given)	.	.	.	1	.	.
FC(F)(F)c1cccc(NC(=S)NC(c2ccccc2)c2ccccc2)c1	12	-0.42	24	16*	-42	4
O=C(Nc1cccc(Cl)c1)Nc1ccccc1-n1ccnc1	.	.	.	0	.	.
CC(=O)Oc1cccc(N2C(=O)c3ccc(C(=O)Nc4c[nH]c(=O)[nH]c4=O)cc3C2=O)c1	.	.	.	12*	.	3
Cc1ccc2sc(NC(=O)c3ccc(N4C(=O)CCC4=O)cc3)nc2c1C	5	-0.64	9	17*	-41	2
O=C(NCc1ccc2c(c1)OCO2)c1cc(-c2ccccn2)nc2ccccc12	.	.	.	14*	.	3
O=C(CSc1nc(SCC(=O)NCc2ccccc2)n(-c2ccccc2)n1)NCc1ccccc1	-16	-0.61	9	36*	-21	2
COc1ccc(-n2c(C)c(C(C)=O)c(C(C)=O)c2C)cc1	9	0.56	3	-1	-84	.
O=C(/C=C/c1cccc([N+](=O)[O-])c1)NCCSCc1ccc(Cl)cc1Cl	3	-0.86	1	12*	-45	3
CCOC(=O)C(C)Sc1nc2c(c(-c3cccs3)c1C#N)CCC2 (stereo not given)	4	-0.2	7	12*	-28	4
CCC(=O)N1CCc2cc(S(=O)(=O)NC(Cc3ccccc3)C(=O)NC3CCCCC3)ccc21 (stereo not given)	8	0.48	4	14*	-31	2
COc1cccc(/C=C/C(=O)OCC(=O)NCc2ccc(Cl)cc2)c1	.	.	.	4	.	.
COCCCNC(=O)c1cc(=O)n(Cc2ccc(Cl)cc2)c2ccccc12	.	.	.	-1	.	.
COc1ccc(C)cc1S(=O)(=O)N(CC(=O)N1CCCC1)c1ccccc1	-15	-0.46	28	2	-43	.
